Our source for the outcome, potentiation and current potentiation values is PubChem BioAssay.

The source made the active and inactive calls.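 Rule for the calls, unless noted: active = mean duplicate potentiation above the buffer control mean plus 5 SD of buffer wells; inactive = the rest.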

Assay [1] in a line: nonspecific flux increase, KCNQ1-free cells – parental CHO cells, counter-screen for KCNQ1 potentiator project (AID 493006;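 active = duplicate-averaged activation above buffer control mean plus 5 SD of those controls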). As to conditions: parental CHO-K1 cells, FluxOR thallium flux, at 10 µM; stronger effect = higher value. An outline of the steps:
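Assay system: parental CHO-K1 cells lacking KCNQ1, loaded with FluxOR thallium dye; timing: dye 90 min RT, compound 20 min RT; signal: kinetic thallium-flux fluorescence; repeats: duplicate wells per compound, percent values averaged; benchmarks: buffer and R-L3 controls; reagent: Potassium/thallium depolarization pulse; read-out: fluorescence change ratio scaled 0% buffer, 100% R-L3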
(In general: Counterscreens check selectivity or assay interference.)

The target in assay [2] is Potassium voltage-gated channel subfamily KQT member 1 (Homo sapiens) (UniProt P51787). The experiment in a line: enhancement of KCNQ1 channel thallium flux – FluxOR thallium flux, CHO cells, duplicates, confirmation (AID 493007;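 active = potentiation averaged over duplicate wells exceeding buffer-only control mean by more than 3 SD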;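 for outcome: cells depolarized by a potassium plus thallium sulfate stimulus after compound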). As to conditions: KCNQ1 cell line, FluxOR thallium flux fluorescence, at 10 µM; stronger effect = higher value, % of reference activator effect, buffer zero. An outline of the steps:
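material = CHO cells stably expressing the KCNQ1 potassium channel | repeats = duplicate wells per compound | measure = percent activation between buffer and R-L3 responses | signal = FluxOR thallium-flux fluorescence, kinetic read | schedule = FluxOR dye loading 90 min, compound exposure 20 min, room temperature | control set = buffer and R-L3 controls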

The target of assay [3] is Potassium voltage-gated channel subfamily KQT member 2 (Rattus norvegicus) (UniProt O88943). The experiment in a line: KCNQ2 thallium flux enhancement – KCNQ2-CHO-K1 cells, selectivity assay for KCNQ1 potentiator project (AID 493009).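 Note: assay conditions were tuned for KCNQ1 rather than KCNQ2 modulators; signal is max minus min fluorescence divided by baseline after thallium stimulus.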 The settings on record: FluxOR thallium flux fluorescence, at 10 µM; stronger effect = higher value, scaled: buffer 0, activator control 100.
Chain of Potassium voltage-gated channel subfamily KQT member 2 (Rattus norvegicus) (O88943 whole entry, looked up): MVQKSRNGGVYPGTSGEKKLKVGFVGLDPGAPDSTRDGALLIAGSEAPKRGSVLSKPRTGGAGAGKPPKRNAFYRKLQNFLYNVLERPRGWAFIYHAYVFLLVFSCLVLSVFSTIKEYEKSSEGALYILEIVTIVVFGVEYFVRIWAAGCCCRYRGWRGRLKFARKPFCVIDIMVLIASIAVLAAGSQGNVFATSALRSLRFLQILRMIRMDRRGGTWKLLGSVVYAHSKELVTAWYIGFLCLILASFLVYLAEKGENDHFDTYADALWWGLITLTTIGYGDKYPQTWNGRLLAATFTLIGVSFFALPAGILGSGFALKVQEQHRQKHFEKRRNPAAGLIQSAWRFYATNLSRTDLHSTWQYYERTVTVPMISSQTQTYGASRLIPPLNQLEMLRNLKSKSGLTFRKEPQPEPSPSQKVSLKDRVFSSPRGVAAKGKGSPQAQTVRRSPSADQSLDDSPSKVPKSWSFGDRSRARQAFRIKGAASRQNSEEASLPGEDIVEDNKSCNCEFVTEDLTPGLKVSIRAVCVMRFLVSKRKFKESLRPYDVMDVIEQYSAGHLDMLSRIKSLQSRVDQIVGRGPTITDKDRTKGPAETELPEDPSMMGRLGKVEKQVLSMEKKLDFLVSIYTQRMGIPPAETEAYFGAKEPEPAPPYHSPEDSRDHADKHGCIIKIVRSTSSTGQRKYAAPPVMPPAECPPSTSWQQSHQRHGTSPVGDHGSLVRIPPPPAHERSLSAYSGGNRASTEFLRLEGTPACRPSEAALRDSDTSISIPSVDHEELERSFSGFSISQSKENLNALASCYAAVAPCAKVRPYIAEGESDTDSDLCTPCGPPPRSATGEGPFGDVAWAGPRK
The target in assay [4] is Potassium voltage-gated channel subfamily KQT member 1 (Homo sapiens) (UniProt P51787). The assay can be described thus: KCNQ1 activators by electrophysiology – IonWorks patch clamp, KCNQ1-CHO cells, orthogonal assay for KCNQ1 potentiator project, confirmation (AID 493184;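 active = current rise at least 3 SD above the untreated control mean in each of two repeat wells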;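 for current potentiation: percent change of the same well's current before compound addition so 0% = no change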). The settings on record: automated patch clamp current, at 10 µM; stronger effect = higher value. An outline of the steps: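 Assay system – CHO cells carrying KCNQ1 · Medium – pH 7.4 external bath · Probe or stimulus – depolarizing pulse to +40 mV from -90 mV · Compound dosing – one dose, 10 µM final · Measured by – automated perforated-patch electrophysiology · Measure – % potentiation of steady-state current relative to pre-compound · Repeats – two replicates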
Chain of Potassium voltage-gated channel subfamily KQT member 1 (Homo sapiens) (P51787 whole entry, looked up): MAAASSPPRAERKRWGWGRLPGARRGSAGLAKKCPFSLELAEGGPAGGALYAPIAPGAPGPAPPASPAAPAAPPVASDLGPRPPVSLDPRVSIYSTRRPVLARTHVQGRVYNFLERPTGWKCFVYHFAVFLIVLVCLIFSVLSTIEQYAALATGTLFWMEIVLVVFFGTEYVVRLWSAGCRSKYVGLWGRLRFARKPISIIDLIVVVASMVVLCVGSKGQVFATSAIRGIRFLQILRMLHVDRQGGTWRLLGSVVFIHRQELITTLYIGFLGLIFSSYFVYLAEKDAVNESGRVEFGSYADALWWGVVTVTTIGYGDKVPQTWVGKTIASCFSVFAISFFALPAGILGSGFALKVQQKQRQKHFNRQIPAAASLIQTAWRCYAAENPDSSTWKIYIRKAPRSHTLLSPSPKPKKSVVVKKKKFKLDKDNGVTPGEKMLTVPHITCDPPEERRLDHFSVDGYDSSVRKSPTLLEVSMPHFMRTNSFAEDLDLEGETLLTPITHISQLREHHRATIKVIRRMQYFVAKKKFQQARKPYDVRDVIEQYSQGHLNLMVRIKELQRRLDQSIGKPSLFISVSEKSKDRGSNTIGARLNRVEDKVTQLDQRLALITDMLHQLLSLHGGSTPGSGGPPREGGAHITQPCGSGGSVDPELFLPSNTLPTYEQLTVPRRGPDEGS
In general terms: In patch-clamp work, channel activity is measured electrically.

In assay [5] the target is Potassium voltage-gated channel subfamily E member 1 (Homo sapiens) + Potassium voltage-gated channel subfamily KQT member 1 (Homo sapiens) (UniProt P15382+P51787). The experiment in a line: KCNQ1-E1 channel activation – thallium flux, CHO-K1 KCNQ1/E1 cells, selectivity assay for KCNQ1 potentiator project, confirmation (AID 493186;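 active = mean duplicate activation above the buffer control mean plus 5 SD of those controls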). The settings on record: FluxOR thallium flux, at 10 µM; stronger effect = higher value. An outline of the steps: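 Assay system: CHO-K1 cells with KCNQ1/E1 | Dosing: Single compound concentration per well | Incubation: Dye 90 min, compound 20 min, room temperature | Measured by: FluxOR Tl+ flux fluorescence, kinetic read | Controls: Buffer low control, R-L3 high control | Replicates: Duplicate wells per compound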
Chain of Potassium voltage-gated channel subfamily E member 1 (Homo sapiens) + Potassium voltage-gated channel subfamily KQT member 1 (Homo sapiens) (P51787 whole entry, looked up): as the sequence (P51787 whole entry, looked up) above

Take `Oc1c(Br)cc(Br)cc1CNc1cccc2cccnc12`: the result in assay [1], in assay [3], in assay [4] and in assay [5] was inactive. In assay [2], the potentiation is 28.5% (active).
Regarding `COCCCN1C(=O)C(=O)/C(=C(/O)c2ccc(C)cc2)C1c1ccccc1` (stereo not given), the outcome in assay [1], in assay [2], in assay [3], in assay [4] and in assay [5] was inactive.
As to `CCCOc1ccc(C(=O)NNC(=S)NC(=O)CC)cc1`, the result in assay [1], in assay [2], in assay [3], in assay [4] and in assay [5] was inactive.
Take `CCOC(=O)N/C(N)=N/c1nc2ccccc2s1`: the result in assay [1], in assay [2], in assay [3], in assay [4] and in assay [5] was inactive.
Turning to `CSc1ncc(C(=O)Nc2ccccc2Cl)c(C)n1`, the outcome in assay [1], in assay [2], in assay [3], in assay [4] and in assay [5] was inactive.
Regarding `Cc1ccc(/C=N/NC(=O)c2cc(C3CC3)nc3ccccc23)o1`, the result in assay [1], in assay [3], in assay [4] and in assay [5] was inactive. Besides, the potentiation in assay [2] was 29.5% (active).
Take `COc1cccc(C2C3=C(N=c4s/c(=C\c5ccc(OCC(=O)O)cc5)c(=O)n42)c2ccccc2CC3)c1` (stereo not given): the outcome in assay [1], in assay [3], in assay [4] and in assay [5] was inactive. Besides, the potentiation in assay [2] is 53% (active).
For `Cc1cccc(/N=C/c2sc3ccccc3c2O)n1`, the outcome in assay [1], in assay [2], in assay [3], in assay [4] and in assay [5] was inactive.
On to `COc1ccc(C(=O)NNC(=O)C(=O)NCc2ccccc2)cc1`, for which the outcome in assay [1], in assay [4] and in assay [5] was inactive. In addition, the potentiation in assay [2] was 29% (active); in assay [3] it was 144% (active).
`S=C(Nc1ccccc1)Nc1nc2ccccc2n1CCOc1ccc(Cl)cc1`: the result in assay [1], in assay [2], in assay [3], in assay [4] and in assay [5] was inactive.
As to `O=C(NC(=S)Nc1ccccc1)c1cncc(C#Cc2ccccc2)c1`, the result in assay [1], in assay [3], in assay [4] and in assay [5] was inactive. For the same compound, the potentiation in assay [2] was 37% (active).
As for `CCC1CCCCN1CCCNC(=O)CSc1nc2nc(C)c(Cc3ccccc3)c(C)n2n1` (stereo not given), the result in assay [1], in assay [2], in assay [3], in assay [4] and in assay [5] was inactive.
Consider `Cc1ccc(S(=O)(=O)Nc2cccc3ncccc23)s1`, for which the outcome in assay [1], in assay [4] and in assay [5] was inactive. Moreover, the potentiation in assay [2] is 19.5% (active); in assay [3] it was 168% (active).
For `Cc1cccc(NC(=S)c2nc3ccccc3s2)c1`, the result in assay [1], in assay [4] and in assay [5] was inactive. Further, the potentiation in assay [2] was 146% (active); in assay [3], 219% (active).
As for `CN(C)c1cccc(C(=O)N2CCCC(C(=O)c3cc(F)ccc3F)C2)c1` (stereo not given), the result in assay [1], in assay [2], in assay [3], in assay [4] and in assay [5] was inactive.
As for `Cc1cccc2sc(N(CCCN(C)C)C(=O)c3ccc4ncsc4c3)nc12`, the outcome in assay [1], in assay [2], in assay [3], in assay [4] and in assay [5] was inactive.
Consider `CCOC(=O)c1oc2ccc(S(=O)(=O)n3nc(-c4ccc(OC)cc4)cc3N)cc2c1C`, for which the outcome in assay [1], in assay [2], in assay [3] and in assay [5] was inactive. Moreover, the current potentiation in assay [4] was 15.4% (active).
For `COc1cccc(NC(=S)N/N=C2/CCCCc3ccccc32)c1`, the outcome in assay [1], in assay [3], in assay [4] and in assay [5] was inactive. In addition, the potentiation in assay [2] was 26% (active).
With `CCN(CC(=O)Nc1c(F)cccc1F)C(=O)C1CCN(C(=O)c2ccc(Cl)cc2)CC1`, the outcome in assay [1], in assay [2], in assay [3], in assay [4] and in assay [5] was inactive.
Consider `CCCCNC(=O)CCc1c(C)nc2c(c(C)nn2-c2ccccc2)c1C`, for which the outcome in assay [1], in assay [2], in assay [3], in assay [4] and in assay [5] was inactive.
In the case of `C=CCNC(=S)Nc1sc2c(c1C(=O)OCC)CCN(C(=O)OCC)C2`, the outcome in assay [1], in assay [2], in assay [3], in assay [4] and in assay [5] was inactive.
With `CCOc1ccc(OCCCN(C)C)cc1`, the result in assay [1], in assay [2], in assay [3], in assay [4] and in assay [5] was inactive.
For the compound `Oc1c(N=NC(=S)Nc2ccccc2F)c2ccccc2n1Cc1ccc(Cl)cc1`, the result in assay [1], in assay [2], in assay [3], in assay [4] and in assay [5] was inactive.
In the case of `COc1ccc(-c2nc(=S)c3c([nH]2)Oc2ccc(C)cc2C3)cc1O`, the outcome in assay [1], in assay [3], in assay [4] and in assay [5] was inactive. Further, in assay [2], the potentiation was 28.5% (active).
`O=C(NC1CCCC1)C(c1cccnc1)N(C(=O)c1csnn1)c1ccccc1` (stereo not given): the result in assay [1], in assay [3], in assay [4] and in assay [5] was inactive. In assay [2], the potentiation was 27% (active).
For `CC1CCc2c(sc(NC(=O)C(=O)NCc3ccco3)c2C#N)C1` (stereo not given), the outcome in assay [1], in assay [2], in assay [3], in assay [4] and in assay [5] was inactive.
Regarding `COC(=O)c1sc(NC(=S)NC(=O)c2cccc(C)c2)nc1C`, the result in assay [1], in assay [2], in assay [3], in assay [4] and in assay [5] was inactive.
Turning to `CCN(CC)S(=O)(=O)c1cccc(C(=O)N/N=C/c2cccc(O)c2O)c1`, the outcome in assay [1], in assay [2], in assay [3], in assay [4] and in assay [5] was inactive.
As to `COc1ccc(-c2csc(NC(=S)NC(=O)c3cccs3)n2)cc1Br`, the result in assay [1], in assay [2], in assay [3], in assay [4] and in assay [5] was inactive.
For the compound `CCOC(=O)c1cc2c(C)n(-c3ccc(C)cc3)c(C)c2ccc1=O`, the outcome in assay [1], in assay [3], in assay [4] and in assay [5] was inactive. For the same compound, the potentiation in assay [2] is 19.5% (active).
